Data from ChEMBL document CHEMBL1146084, “Discovery of orally efficacious melanin-concentrating hormone receptor-1 antagonists as antiobesity agents. Synthesis, SAR, and biological evaluation of bicyclo[3.1.0]hexyl ureas” (J Med Chem, 2006).
Values belong to the compound of their own block, whether it stands above or below them. The source made the active and inactive calls. No cut-off for these calls is given here.

What was measured:
[1] = tested on: Mus musculus; experiment: Reduction of food intake in orally dosed C57BL/6N DIO mouse after 24 hrs at 30 mg/kg relative to control; type: functional
Summary of the method: (§1)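 Male C57Bl/6NCrl:BR mice made obese on a 45%-fat diet, individually housed, 12 h light/dark, 22 °C; acclimated to oral 20% hydroxypropyl-β-cyclodextrin vehicle for 2-3 days. Single oral 30 mg/kg dose in 20% HPβCD; food intake weighed to 0.01 g at 2, 6 and 24 h, expressed as % of vehicle ± SEM.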

[2] = Ratio of drug level in brain against plasma in rat after 6 hrs at 10 mg/kg, po; type: ADME, organism-based; parameters: dose 10 mg/kg, route oral
[3] = (§2) AUC (0-24h) in rat at 10 mg/kg, po; type: ADME, organism-based, Plasma; parameters: time < 24 hr, dose 10 mg/kg, route oral; details: plasma
[4] = target: Melanin-concentrating hormone receptor 1 (Mus musculus) (UniProt Q8JZL2); experiment: Receptor occupancy ex vivo by displacement of [125I]S36057 binding from MCHR1 in C57BL/6N mouse brain after 6 hrs at 30 mg/kg, po; type: functional, organism-based; parameters: dose 30 mg/kg
Melanin-concentrating hormone receptor 1 (Mus musculus), sequence (Q8JZL2 whole entry): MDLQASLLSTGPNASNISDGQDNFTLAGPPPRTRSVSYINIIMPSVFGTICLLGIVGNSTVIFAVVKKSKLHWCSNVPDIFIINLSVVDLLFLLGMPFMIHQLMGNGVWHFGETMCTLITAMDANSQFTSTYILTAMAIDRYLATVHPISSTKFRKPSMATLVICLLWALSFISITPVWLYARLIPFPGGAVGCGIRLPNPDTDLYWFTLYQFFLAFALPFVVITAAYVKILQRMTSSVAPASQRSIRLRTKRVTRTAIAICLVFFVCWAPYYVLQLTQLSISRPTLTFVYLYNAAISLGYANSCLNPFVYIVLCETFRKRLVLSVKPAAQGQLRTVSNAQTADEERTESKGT
Summary of the method: (§3)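 Male C57Bl/6NCrl:BR mice given vehicle (HPβCD) or compound orally; killed by CO2 at 6 or 24 h post-dose (chronic studies: 24 h after last daily dose, n = 3/group). 16 µm frozen caudate putamen sections incubated 30 min at room temperature with 700 pM [125I]-S36057 in MCH-R1 binding buffer; 1 µM MCH defines nonspecific binding. Phosphorimager quantitation; % inhibition versus vehicle.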

[5] = target: T1, Melanin-concentrating hormone receptor 1 (Homo sapiens, UniProt Q99705); experiment: Displacement of [125I]MCH from human MCHR1 expressed in CHO cell; type: cell-based
T1 sequence (Q99705 whole entry): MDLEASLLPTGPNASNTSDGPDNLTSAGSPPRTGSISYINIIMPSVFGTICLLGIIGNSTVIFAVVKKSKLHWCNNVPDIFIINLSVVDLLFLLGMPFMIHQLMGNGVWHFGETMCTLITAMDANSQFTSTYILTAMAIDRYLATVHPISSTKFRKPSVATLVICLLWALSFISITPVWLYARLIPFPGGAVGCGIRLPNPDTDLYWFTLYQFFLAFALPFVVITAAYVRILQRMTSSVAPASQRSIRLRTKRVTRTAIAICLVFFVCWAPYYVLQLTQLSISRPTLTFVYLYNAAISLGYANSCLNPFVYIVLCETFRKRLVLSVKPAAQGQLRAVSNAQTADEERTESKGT

[6] = target: T1, Melanin-concentrating hormone receptor 1; experiment: Inhibition of MCH-mediated calcium influx in CHO cells expressing human MCHR1 by FLIPR assay; type: functional, cell-based
Summary of the method: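 After two washes, treated with vehicle (buffer, 2% DMSO) or compound, then stimulated with 30 nM MCH; intracellular Ca²⁺ change read by FLIPR.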

[7] = tested on: Mus musculus; experiment: Change in body weight of C57BL/6N DIO mouse relative to control after 5 days at 30 mg/kg, po; type: functional
Summary of the method: (§4)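 DIO male C57Bl/6NCrl:BR mice (45%-fat diet, individually housed), acclimated to vehicle dosing, given compound orally once daily in 20% HPβCD for 5 or 28 days, n = 11/group. Body weight (to 0.1 g) and food intake from preweighed 3-3.5 g pellets (to 0.01 g) recorded daily; cumulative intake and % weight change at endpoint versus vehicle, ± SEM.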

[8] = tested on: Mus musculus; experiment: Change in body weight of C57BL/6N DIO mouse relative to control after 28 days at 30 mg/kg, po; type: functional; summary of the method: as §4
[9] = tested on: Mus musculus; experiment: Change in body weight of C57BL/6N DIO mouse relative to control after 5 days at 10 mg/kg, po; type: functional; summary of the method: as §4
[10] = target: Melanin-concentrating hormone receptor 1 (Mus musculus) (UniProt Q8JZL2); experiment: Receptor occupancy ex vivo by displacement of [125I]S36057 binding from MCHR1 in C57BL/6N mouse brain after 24 hrs at 30 mg/kg, po; type: functional, organism-based; parameters: dose 30 mg/kg; summary of the method: as §3
[11] = Half life in rat at 10 mg/kg, iv; type: ADME, organism-based; parameters: dose 10 mg/kg, route intravenous; details: in vivo
[12] = tested on: Mus musculus; experiment: Reduction of food intake in orally dosed C57BL/6N DIO mouse after 6 hrs at 30 mg/kg relative to control; type: functional; details: route oral; summary of the method: as §1
[13] = tested on: Mus musculus; experiment: Reduction of cumulative food intake in C57BL/6N DIO mouse relative to control after 28 days at 30 mg/kg, po; type: functional; summary of the method: as §4
[14] = tested on: Rattus norvegicus; experiment: AUC (0-6h) in rat at 10 mg/kg, po; type: ADME, organism-based, Plasma; parameters: time < 6 hr, dose 10 mg/kg, route oral; details: in vivo, 6 h
[15] = tested on: Rattus norvegicus; experiment: Volume of distribution in rat at 10 mg/kg, iv or po; type: ADME, organism-based; parameters: dose 10 mg/kg, route oral; details: in vivo
[16] = tested on: Mus musculus; experiment: Reduction of cumulative food intake in C57BL/6N DIO mouse relative to control after 5 days at 10 mg/kg, po; type: functional; summary of the method: as §4
[17] = tested on: Mus musculus; experiment: Reduction of food intake in orally dosed C57BL/6N DIO mouse after 2 hrs at 30 mg/kg relative to control; type: functional; details: route oral; summary of the method: as §1
[18] = tested on: Rattus norvegicus; experiment: Bioavailability in rat at 10 mg/kg, iv or po; type: ADME, organism-based; details: in vivo
[19] = tested on: Rattus norvegicus; experiment: as §2; type: ADME, organism-based, Plasma; parameters: time < 24 hr, dose 10 mg/kg, route oral; details: in vivo, 24 h
[20] = tested on: Mus musculus; experiment: Reduction of cumulative food intake in C57BL/6N DIO mouse relative to control after 5 days at 30 mg/kg, po; type: functional; summary of the method: as §4
[21] = tested on: Mus musculus; experiment: Change in body weight of C57BL/6N DIO mouse relative to control after 28 days at 10 mg/kg, po; type: functional; summary of the method: as §4
[22] = target: Melanin-concentrating hormone receptor 1 (Mus musculus) (UniProt Q8JZL2); details: C57BL/6N, Brain, 10 mg/kg
[23] = tested on: Mus musculus; experiment: Reduction of cumulative food intake in C57BL/6N DIO mouse relative to control after 28 days at 10 mg/kg, po; type: functional; summary of the method: as §4

Kp at 6 h [2]: 0.7
AUC(0-t) at 24 h [3]: 14 µM·h
Activity [4]: 58%
Structure (SMILES): N#Cc1cccc([C@]23CC[C@@H](N(CCN4CC[C@@H](O)C4)C(=O)Nc4ccc(F)c(Cl)c4)C[C@H]2C3)c1
Activity [1]: inactive

Ki [5]: 15.1 nM
Kb [6]: 11 nM
Kp at 6 h [2]: 1.1
AUC(0-t) at 24 h [3]: 16.4 µM·h
Activity [4]: 73%
Structure (SMILES): N#Cc1cccc([C@]23CC[C@@H](N(CCN4CC[C@H](O)C4)C(=O)Nc4ccc(F)c(C(F)(F)F)c4)C[C@H]2C3)c1
Activity [1]: Active

Ki [5]: 2.7 nM
Kb [6]: 1.9 nM
Activity [10]: 58%
half-life [11]: 4 h
AUC [14]: 642 ng·h/mL
Vdss [15]: 5.6 L/kg
F [18]: 27%
AUC [19]: 3.9 µM·h
Activity [4]: 99%
inhibition [22]: > 65%
Structure (SMILES): CN1CCN(CCCN(C(=O)Nc2ccc(F)c(C(F)(F)F)c2)[C@@H]2CC[C@]3(c4ccc(C#N)cc4)C[C@H]23)CC1 (relative stereo)
Activity [7]: -6.04%
Activity [8]: -9.83%
Activity [9]: -2.26%
Food intake (% of vehicle control) [12]: 76%
Activity [13]: 79.4 g
Food intake (% of vehicle control) ([1]; route oral): 78.1%
Activity [16]: 14.9 g
Food intake (% of vehicle) [17]: 77.3%
Activity [20]: 11.7 g
Activity [21]: -1.48%
Activity [23]: 87 g
